Measured values taken from ChEMBL document CHEMBL2086245, “Micelles catalyzed chemo- and regio-selective one pot and one step synthesis of 2,3,5,6-tetrakis(alkyl and arylsulfanyl)-1,4-benzoquinones and 2,5-diaminosubstituted-1,4-benzoquinones "In-Water" and their biological evaluation as antibacterial and antifungal agents” (Eur J Med Chem, 2012).
Converted amounts (≈) assume the structure as drawn.

Tests used:
[1] = system: Trichophyton mentagrophytes; assay: Antifungal activity against Trichophyton mentagrophytes after 96 hrs by broth microdilution method; assay type: functional
Summary of the method: (§1)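 NCCLS broth microdilution in MOPS-buffered RPMI 1640, 96-well plates. Inoculum 1-5 × 10^3 cells/mL, moist chamber, 35 °C. Absorbance at 492 nm read at 48 h (C. albicans, C. parapsilosis), 72 h (C. neoformans, S. schenckii, A. fumigatus) or 96 h (T. mentagrophytes). MIC defined as 90% growth inhibition versus growth control.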

Staphylococcus aureus = assay: Antibacterial activity against Staphylococcus aureus ATCC 25923 after 24 hrs by broth microdilution method; assay type: functional
Summary of the method: (§2)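 NCCLS broth microdilution in Mueller-Hinton broth, 96-well plates. Initial inoculum 1-5 × 10^3 cells/mL. Incubated in a moist chamber at 35 °C for 24 h, then absorbance read at 492 nm. MIC taken as the concentration giving 90% growth inhibition relative to the growth control.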

Escherichia coli = assay: Antibacterial activity against Escherichia coli ATCC 9637 after 24 hrs by broth microdilution method; assay type: functional; summary of the method: as §2
Cryptococcus neoformans = assay: Antifungal activity against Cryptococcus neoformans after 72 hrs by broth microdilution method; assay type: functional; summary of the method: as §1
Candida parapsilosis = assay: Antifungal activity against Candida parapsilosis ATCC 22019 after 48 hrs by broth microdilution method; assay type: functional; conditions: Lodderomyces parapsilosis, ATCC 22019, 48 h; summary of the method: as §1
Aspergillus fumigatus = assay: Antifungal activity against Aspergillus fumigatus after 72 hrs by broth microdilution method; assay type: functional; summary of the method: as §1
Klebsiella pneumoniae = assay: Antibacterial activity against Klebsiella pneumoniae ATCC 27736 after 24 hrs by broth microdilution method; assay type: functional; summary of the method: as §2
Sporothrix schenckii = assay: Antifungal activity against Sporothrix schenckii after 72 hrs by broth microdilution method; assay type: functional; summary of the method: as §1
Candida albicans = assay: Antifungal activity against Candida albicans after 48 hrs by broth microdilution method; assay type: functional; summary of the method: as §1
Pseudomonas aeruginosa = assay: Antibacterial activity against Pseudomonas aeruginosa ATCC BAA-427 after 24 hrs by broth microdilution method; assay type: functional; summary of the method: as §2
[2] = Cytotoxicity against mouse L929 cells assessed as cell viability at 6.25 to 50 ug/ml after 24 hrs by MTT assay; assay type: cell-based; conditions: read-out: Activity
L929 [3] = assay: Cytotoxicity against mouse L929 cells assessed as morphological changes at 6.25 to 50 ug/ml using Giemsa staining by phase contrast microscopy analysis; assay type: cell-based
Summary of the method: (§3)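 L929 fibroblasts in serum-free RPMI exposed to compound for 24 h. Wells fixed, Giemsa-stained 30 min at 37 °C, washed with PBS, air-dried. Morphology inspected by phase contrast microscopy against untreated control wells.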

L929 [4] = assay: Cytotoxicity against mouse L929 cells assessed as morphological changes at 0.39 to 1.56 ug/ml using Giemsa staining by phase contrast microscopy analysis; assay type: cell-based; summary of the method: as §3

Row | Compound | MIC [1] [µg/mL] | MIC (Staphylococcus aureus; ATCC 25923, 24 h) [µg/mL] | MIC (Escherichia coli; ATCC 9637, 24 h) [µg/mL] | MIC (Cryptococcus neoformans) [µg/mL] | MIC (Candida parapsilosis) [µg/mL] | MIC (Aspergillus fumigatus) [µg/mL] | MIC (Klebsiella pneumoniae; ATCC 27736, 24 h) [µg/mL] | MIC (Sporothrix schenckii) [µg/mL] | MIC (Candida albicans) [µg/mL] | MIC (Pseudomonas aeruginosa; ATCC BAA-427, 24 h) [µg/mL] | viability at 24 h [2] [%] | Activity (L929 [3]) | Activity (L929 [4]) | MIC (Staphylococcus aureus) [µg/mL] | MIC (Escherichia coli) [µg/mL] | MIC (Klebsiella pneumoniae) [µg/mL] | MIC (Pseudomonas aeruginosa) [µg/mL]
1 | Cc1ccc(SC2=C(Cl)C(=O)C(Sc3ccc(C)cc3)=C(Cl)C2=O)cc1 | 50 (≈ 119 µM) | 50 (≈ 119 µM) | > 50 | 25 (≈ 59.3 µM) | 25 (≈ 59.3 µM) | > 50 | > 50 | 50 (≈ 119 µM) | 25 (≈ 59.3 µM) | > 50 | – | – | – | – | – | – | –
2 | O=C1C(Cl)=C(Sc2ccccc2)C(=O)C(Cl)=C1Sc1ccccc1 | 50 (≈ 127 µM) | 50 (≈ 127 µM) | > 50 | 25 (≈ 63.6 µM) | 25 (≈ 63.6 µM) | > 50 | > 50 | 50 (≈ 127 µM) | 25 (≈ 63.6 µM) | > 50 | – | – | – | – | – | – | –
3 | O=C1C(Cl)=C(Sc2ccccc2)C(=O)C(Sc2ccccc2)=C1Sc1ccccc1 | 50 (≈ 107 µM) | 50 (≈ 107 µM) | > 50 | 25 (≈ 53.5 µM) | 25 (≈ 53.5 µM) | > 50 | > 50 | 50 (≈ 107 µM) | 25 (≈ 53.5 µM) | > 50 | – | – | – | – | – | – | –
4 | O=C1C(Cl)=C(N2CCCCC2)C(=O)C(Cl)=C1N1CCCCC1 | 12.5 (≈ 36.4 µM) | > 50 | > 50 | 25 (≈ 72.8 µM) | 25 (≈ 72.8 µM) | > 50 | > 50 | 25 (≈ 72.8 µM) | 25 (≈ 72.8 µM) | > 50 | – | – | – | – | – | – | –
5 | O=C1C=C(Sc2ccccc2)C(=O)C=C1Sc1ccccc1 | 50 (≈ 154 µM) | > 50 | > 50 | 25 (≈ 77.1 µM) | 50 (≈ 154 µM) | > 50 | > 50 | 50 (≈ 154 µM) | 25 (≈ 77.1 µM) | > 50 | – | – | – | – | – | – | –
6 | O=C1C(O)=C(Sc2ccccc2)C(=O)C(Sc2ccccc2)=C1Sc1ccccc1 | 50 (≈ 111 µM) | > 50 | > 50 | 12.5 (≈ 27.9 µM) | 12.5 (≈ 27.9 µM) | > 50 | > 50 | 50 (≈ 111 µM) | 12.5 (≈ 27.9 µM) | > 50 | – | – | – | – | – | – | –
7 | CCOC(=O)CC(SC1=C(SC(CC(=O)OCC)C(=O)OCC)C(=O)C(SC(CC(=O)OCC)C(=O)OCC)=C(SC(CC(=O)OCC)C(=O)OCC)C1=O)C(=O)OCC (centres undefined) | 50 (≈ 54 µM) | > 50 | > 50 | 50 (≈ 54 µM) | 25 (≈ 27 µM) | > 50 | > 50 | > 50 | 25 (≈ 27 µM) | > 50 | – | – | – | – | – | – | –
8 | CCOC(=O)CSC1=C(SCC(=O)OCC)C(=O)C(SCC(=O)OCC)=C(SCC(=O)OCC)C1=O | 50 (≈ 86.1 µM) | 50 (≈ 86.1 µM) | > 50 | 50 (≈ 86.1 µM) | 25 (≈ 43 µM) | > 50 | > 50 | > 50 | 25 (≈ 43 µM) | > 50 | – | – | – | – | – | – | –
9 | O=C1C(Sc2ccccc2)=C(Sc2ccccc2)C(=O)C(Sc2ccccc2)=C1Sc1ccccc1 | 0.78 (≈ 1.44 µM) | > 50 | > 50 | 12.5 (≈ 23.1 µM) | 6.25 (≈ 11.6 µM) | 50 (≈ 92.5 µM) | > 50 | 1.56 (≈ 2.88 µM) | 12.5 (≈ 23.1 µM) | > 50 | – | – | – | – | – | – | –
10 | Clc1ccccc1C(c1ccccc1)(c1ccccc1)n1ccnc1 [CLOTRIMAZOLE] | 2 (≈ 5.8 µM) | – | – | 0.25 (≈ 0.725 µM) | 1 (≈ 2.9 µM) | 8 (≈ 23.2 µM) | – | 4 (≈ 11.6 µM) | 0.25 (≈ 0.725 µM) | – | – | – | – | – | – | – | –
11 | Cc1ccc(SC2=C(O)C(=O)C(Sc3ccc(C)cc3)=C(Sc3ccc(C)cc3)C2=O)cc1 | 50 (≈ 102 µM) | > 50 | > 50 | 25 (≈ 51 µM) | 25 (≈ 51 µM) | > 50 | > 50 | > 50 | 12.5 (≈ 25.5 µM) | > 50 | – | – | – | – | – | – | –
12 | Nc1nc(=O)[nH]cc1F [FLUCYTOSINE] | > 32 | – | – | 0.13 (≈ 1.01 µM) | 0.13 (≈ 1.01 µM) | > 32 | – | > 32 | 0.25 (≈ 1.94 µM) | – | – | – | – | – | – | – | –
13 | CC1(C)S[C@@H]2[C@H](NC(=O)[C@H](N)c3ccccc3)C(=O)N2[C@H]1C(=O)O [AMPICILLIN] | – | 12.5 (≈ 35.8 µM) | 12.5 (≈ 35.8 µM) | – | – | – | > 50 | – | – | > 50 | – | – | – | – | – | – | –
14 | O=C1C(Cl)=C(Sc2cccc3ccccc23)C(=O)C(Cl)=C1Sc1cccc2ccccc12 | 50 (≈ 101 µM) | 25 (≈ 50.7 µM) | > 50 | 25 (≈ 50.7 µM) | 12.5 (≈ 25.3 µM) | > 50 | > 50 | 50 (≈ 101 µM) | 25 (≈ 50.7 µM) | > 50 | – | – | – | – | – | – | –
15 | CN1CCN(C2=C(Cl)C(=O)C(N3CCN(C)CC3)=C(Cl)C2=O)CC1 | 0.78 (≈ 2.09 µM) | 6.25 (≈ 16.7 µM) | 6.25 (≈ 16.7 µM) | 1.56 (≈ 4.18 µM) | 6.25 (≈ 16.7 µM) | 12.5 (≈ 33.5 µM) | 6.25 (≈ 16.7 µM) | 1.56 (≈ 4.18 µM) | 6.25 (≈ 16.7 µM) | > 50 | > 90 | Toxic | Non-toxic | – | – | – | –
16 | GENTAMICIN | – | – | – | – | – | – | – | – | – | – | – | – | – | 1.56 | 1.56 | 1.56 | 0.39
17 | O=C1C(Cl)=C(Sc2cccc3ccccc23)C(=O)C(Sc2cccc3ccccc23)=C1Sc1cccc2ccccc12 | 50 (≈ 81 µM) | 12.5 (≈ 20.3 µM) | > 50 | 25 (≈ 40.5 µM) | 12.5 (≈ 20.3 µM) | > 50 | > 50 | 50 (≈ 81 µM) | 25 (≈ 40.5 µM) | > 50 | – | – | – | – | – | – | –
18 | O=C1C(Cl)=C(N2CCCC2)C(=O)C(Cl)=C1N1CCCC1 | 50 (≈ 159 µM) | > 50 | > 50 | 25 (≈ 79.3 µM) | 50 (≈ 159 µM) | > 50 | > 50 | > 50 | 25 (≈ 79.3 µM) | > 50 | – | – | – | – | – | – | –
19 | O=C1C(O)=C(Sc2cccc3ccccc23)C(=O)C(Sc2cccc3ccccc23)=C1Sc1cccc2ccccc12 | 50 (≈ 83.5 µM) | > 50 | > 50 | 25 (≈ 41.8 µM) | 25 (≈ 41.8 µM) | > 50 | > 50 | > 50 | 25 (≈ 41.8 µM) | > 50 | – | – | – | – | – | – | –
20 | Cc1ccc(SC2=C(Sc3ccc(C)cc3)C(=O)C(Sc3ccc(C)cc3)=C(Sc3ccc(C)cc3)C2=O)cc1 | > 50 | > 50 | > 50 | > 50 | 25 (≈ 41.9 µM) | > 50 | > 50 | 50 (≈ 83.8 µM) | 25 (≈ 41.9 µM) | > 50 | – | – | – | – | – | – | –
21 | OC(Cn1cncn1)(Cn1cncn1)c1ccc(F)cc1F [FLUCONAZOLE] | 16 (≈ 52.2 µM) | – | – | 2 (≈ 6.53 µM) | 0.5 (≈ 1.63 µM) | > 32 | – | 4 (≈ 13.1 µM) | 1 (≈ 3.27 µM) | – | – | – | – | – | – | – | –
22 | O=C1C(Cl)=C(N2CCOCC2)C(=O)C(Cl)=C1N1CCOCC1 | 6.25 (≈ 18 µM) | 25 (≈ 72 µM) | > 50 | 12.5 (≈ 36 µM) | 12.5 (≈ 36 µM) | > 50 | > 50 | 12.5 (≈ 36 µM) | 12.5 (≈ 36 µM) | > 50 | – | – | – | – | – | – | –
